Screens (PubChem)
M5 PAM – human M5 muscarinic receptor positive allosteric modulators, primary screen, CHO-K1 cells, Fluo-8 calcium fluorescence; CHO-K1 hM5, ACh EC20 PAM; 0% = ACh EC20, 100% = ACh EC100; 0.3% of 360,000 active; activation, % at 3 µM; Muscarinic acetylcholine receptor M5 (Homo sapiens), P08912;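 active = activation above the run cutoff, the mean activation of all test compounds plus 3 SD, cut at about 18% in these data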
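Replicates: One well per compound, no replicates | System: Human M5 receptor in CHO-K1 cells | Benchmarks: Low control EC20 acetylcholine (0%), high control EC100 acetylcholine (100%) | Probe or stimulus: Acetylcholine, EC20 level | Times: Fluo-8 loading 80 min at 37 °C plus 30 min room temperature | Signal: Intracellular calcium via Fluo-8 fluorescence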
M4 ag – human M4 muscarinic receptor agonists, primary screen, CHO-K1 cells, Fluo-8 calcium fluorescence; CHO-K1 hM4/Gqi5; vehicle 0%, full acetylcholine response 100%; activation, % at 3 µM; 0.14% of 360,000 active;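 active = activation above the run mean over all test wells plus 3 SD, cut at about 32% in these data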;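 note: peak over basal fluorescence ratio per well then scaled between controls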
Target sequence (P08173 whole entry, looked up): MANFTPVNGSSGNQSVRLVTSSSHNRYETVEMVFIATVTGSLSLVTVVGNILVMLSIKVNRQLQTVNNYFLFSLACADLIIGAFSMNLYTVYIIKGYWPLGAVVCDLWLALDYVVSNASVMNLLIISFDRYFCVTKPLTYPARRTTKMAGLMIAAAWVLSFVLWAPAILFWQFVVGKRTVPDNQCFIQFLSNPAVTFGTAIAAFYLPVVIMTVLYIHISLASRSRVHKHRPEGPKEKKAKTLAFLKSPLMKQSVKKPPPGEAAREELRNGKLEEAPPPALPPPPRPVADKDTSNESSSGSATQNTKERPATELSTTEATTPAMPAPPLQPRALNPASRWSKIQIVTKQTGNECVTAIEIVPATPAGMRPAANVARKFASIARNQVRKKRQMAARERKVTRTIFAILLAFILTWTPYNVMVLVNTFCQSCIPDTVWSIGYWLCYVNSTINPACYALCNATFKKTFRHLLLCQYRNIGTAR
M4 PAM – human M4 muscarinic receptor positive allosteric modulators, primary screen, CHO-K1 cells, Fluo-8 calcium fluorescence; 0.4% of 360,000 active; CHO-K1 hM4/Gqi5, ACh EC20; 0% = ACh EC20, 100% = maximal ACh; activation, % at 3 µM; Muscarinic acetylcholine receptor M4 (Homo sapiens), P08173;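 active = activation above its plate's cutoff, the mean activation of sample wells plus 3 SD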
M5 antag – human M5 muscarinic receptor antagonists, primary screen, CHO cells, Fluo-8 calcium fluorescence | Muscarinic acetylcholine receptor M5 (Homo sapiens), P08912 | CHO-hM5 cells, ACh EC80 | inhibition, % at 3 µM | 0.59% of 360,000 active | AID 624040, 2012;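 active = inhibition above a per-plate cutoff, the mean of that plate's test compounds plus 3 SD, cut at about 27% in these data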
CHRM4 antagonist – human M4 muscarinic receptor antagonists, primary screen, CHO cells, Fluo-8 calcium fluorescence; Muscarinic acetylcholine receptor M4 (Homo sapiens), P08173; CHO-hM4 cells, ACh EC80; inhibition, % at 3 µM; 0.73% of 360,000 active;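 active = inhibition above its plate's cutoff, the mean inhibition of sample wells plus 3 SD, cut at about 27% in these data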
CHRM5 agonist – human M5 muscarinic receptor agonists, primary screen, CHO-K1 cells, Fluo-8 calcium fluorescence | 0.19% of 360,000 active | activation, % at 3 µM | Muscarinic acetylcholine receptor M5 (Homo sapiens), P08912 | CHO-K1 hM5 cells; 0% DMSO wells, 100% maximal acetylcholine response | AID 624037, 2012;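 active = activation above the run's mean over test compounds plus 3 SD, cut at about 23% in these data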;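 note: signal is peak over basal fluorescence ratio across the kinetic read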
Of the large screens only hits and unclear results are named; the others gave an inactive call; ! = a repeat was not active. This is a sample that favours compounds with a hit; in the whole collection about 1.8% have one here.

CSCCC(C(=O)Nc1c(C)cccc1C)N1CCN(c2ccc(F)cc2)CC1 (stereo unspecified)	none
Cc1cc(C)c2c(N)c(C(=O)c3ccccc3)sc2n1	M4 PAM 56, CHRM4 antagonist 33
COC(=O)c1ccccc1S(=O)(=O)N1CCC(C(=O)NCc2ccco2)CC1	M4 PAM 23
CC(C)(C)OC(=O)N1CCC(C(=O)Nc2cccc(C(=O)NCc3ccccc3)c2)CC1	none
Cc1ccc(NC(=O)CSCC(=O)OC(C)C(=O)Nc2ccc(S(N)(=O)=O)cc2)c(C)c1 (stereo unspecified)	none
CCOC(=O)C1CCCN(C(=O)COc2ccccc2F)C1 (stereo unspecified)	none
CCOc1ccc(NC(=O)Nc2cc(OCC(F)(F)F)cc(OCC(F)(F)F)c2)cc1	M5 antag 28
O=C(OCC(=O)N1CCc2ccccc21)C1=COCCO1	M4 PAM 29.5
COC(=O)c1oc2ccc(Br)cc2c1NC(=O)CCCN1C(=O)c2ccccc2C1=O	M5 antag 29, CHRM4 antagonist 98
CCOc1ccc(NC(=O)c2cccc(-n3cnnn3)c2)cc1	CHRM4 antagonist 27
CC1(C)Cc2c(cnn2-c2ccccc2)C(=O)/C1=N\NC(=O)c1ccncc1	M4 PAM 18.0
C=CCn1c(SCC(=O)NCCC2=CCCCC2)nc2ccc(Cl)cc2c1=O	M5 PAM 30.2
CN(C)/C=C(\C#N)C(=O)N/N=C/c1ccccc1	M5 PAM 18.3
Cc1ccnc(NC(=O)CCNC(=O)c2ccccc2Cl)c1	M4 PAM 21
CCS(=O)(=O)N1CCN(c2ncnc3sc(C)c(C)c23)CC1	M4 PAM 21
COc1ccc([N+](=O)[O-])cc1NC(=S)NC(NC(=O)C(c1ccccc1)c1ccccc1)C(Cl)(Cl)Cl (stereo unspecified)	CHRM4 antagonist 27
CN1\C(=C/C=C/C=C/C=[N+](C)C)C(C)(C)c2ccccc21	CHRM5 agonist 38
CN1C(=O)S/C(=C\c2ccc(-n3cncn3)cc2)C1=O	M5 PAM 21
Cc1cccc(C(=O)NCC(=O)N2CCN(S(=O)(=O)c3ccc4c(c3)OCCO4)CC2)c1	none
CC(=O)Nc1ccc(S(=O)(=O)Nc2cccc3cccnc23)cc1	none
CCN(CC)CCNc1nc2c(c(=O)[nH]c(=O)n2C)n1CC(O)COc1ccc(Cl)cc1Cl (stereo unspecified)	none
O=C(Nc1cccc(C(=O)Nc2cccc(Br)c2)c1)c1ccccc1	M5 antag 30
COC(=O)CNC(=O)CSc1ccccn1	none
C/C(CC1CC(C)(C)OC1=O)=N\NC(N)=S (stereo unspecified)	none
C[C@@H](C(=O)NCCc1ccccc1)N1C(=O)N2CCc3c([nH]c4ccccc34)[C@@]2(C)C1=O	none
Cc1nn(CC(=O)N(CC(C)C)C2CCS(=O)(=O)C2)c(C)c1[N+](=O)[O-] (stereo unspecified)	none
CC(C)CC[n+]1ccccc1/C=C/c1ccc(N(C)C)cc1	M5 antag 29
Cc1cccc(NC(=O)c2ccc(OCc3c(C)noc3C)cc2)c1	none
CCOC(=O)c1c(NC(=O)CSc2nnc(-c3ccco3)o2)sc(C(C)=O)c1C	none
CCCCCCCCCCCCCCCCCCNc1ccn(C2OC(COP(=O)(O)OCC3OC(n4cc(F)c(=O)[nH]c4=O)CC3O)C(O)C2O)c(=O)n1 (stereo unspecified)	none
O=C(Nc1c(-c2ccc3c(c2)OCO3)[nH][nH]c1=O)c1ccc2c(c1)OCO2	none
CN1CCC=C(C(=O)N2c3ccccc3Sc3ccc(Cl)cc32)C1	M5 antag 99, CHRM4 antagonist 86
Cc1sc2ncn(CC(=O)N3CCCC(C)C3)c(=O)c2c1S(=O)(=O)N1CCCCC1 (stereo unspecified)	none
CC(=O)CC(C)(C)Nc1nc2ccc([N+](=O)[O-])cc2o1	M5 PAM 25
CN1CCN(c2ccc(CNS(=O)(=O)c3ccc(F)cc3Cl)cc2)CC1	M4 PAM 20
